The values that follow come from ChEMBL document CHEMBL1131588, “A novel class of orally active non-peptide bradykinin B2 receptor antagonists. 2. Overcoming the species difference between guinea pig and man” (J Med Chem, 1998).

Test [1] concerns the target T1, B2 bradykinin receptor (Cavia porcellus, UniProt O70526).
T1 sequence (O70526 whole entry): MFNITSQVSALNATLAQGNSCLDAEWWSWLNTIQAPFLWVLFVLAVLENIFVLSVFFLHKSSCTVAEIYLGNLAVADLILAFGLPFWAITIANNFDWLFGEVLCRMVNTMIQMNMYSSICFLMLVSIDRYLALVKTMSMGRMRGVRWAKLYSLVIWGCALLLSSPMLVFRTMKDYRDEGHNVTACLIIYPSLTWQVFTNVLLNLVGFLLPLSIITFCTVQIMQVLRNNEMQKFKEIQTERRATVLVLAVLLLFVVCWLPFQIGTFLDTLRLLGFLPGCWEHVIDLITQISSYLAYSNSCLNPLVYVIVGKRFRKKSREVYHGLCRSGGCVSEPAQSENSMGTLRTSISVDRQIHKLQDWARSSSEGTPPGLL
In words: Concentration required to inhibit specific binding of [3H]BK at 0.06 nM to Bradykinin receptor B2 in guinea pig ileum membrane preparations by 50%. Format: cell membranes. The method in brief: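 Guinea pig ileal membranes (100000g pellet, pH 6.8 TES buffer with phenanthroline, bacitracin, DTT, captopril, 0.1% BSA), 0.2 mg protein/mL, incubated with 0.06 nM [3H]BK and compounds 60 min at room temperature; final DMSO below 3%. Filtration on glass fiber filters, scintillation counting; nonspecific binding with 1 µM BK. Three experiments in duplicate.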

Test [2] deals with T2, B2 bradykinin receptor (Homo sapiens, UniProt P30411).
T2 sequence (P30411 whole entry): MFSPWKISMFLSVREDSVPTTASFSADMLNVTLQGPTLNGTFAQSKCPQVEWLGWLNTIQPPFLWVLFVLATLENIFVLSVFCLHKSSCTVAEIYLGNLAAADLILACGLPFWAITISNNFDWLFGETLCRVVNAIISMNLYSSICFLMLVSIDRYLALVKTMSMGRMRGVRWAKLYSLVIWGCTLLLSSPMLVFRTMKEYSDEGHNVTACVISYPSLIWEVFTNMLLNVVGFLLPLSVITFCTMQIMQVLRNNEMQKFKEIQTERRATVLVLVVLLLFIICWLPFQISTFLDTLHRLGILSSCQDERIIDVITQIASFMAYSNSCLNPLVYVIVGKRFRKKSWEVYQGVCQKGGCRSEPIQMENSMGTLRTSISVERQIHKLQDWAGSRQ
Nature of the test: Concentration required to inhibit specific binding of [3H]BK at 1.2 nM to A-431 cells (human epidermoid carcinoma) which express Bradykinin receptor B2 by 50%. Format: cell-based.

In test [3] the test system is Cavia porcellus. In words: Compound tested in vivo for inhibition of Bradykinin induced Bronchoconstriction in anaesthetized guinea pig; % Inhibition at 1 mg/Kg p,o. In kind it is functional. The method in brief: (§1)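 Male Hartley guinea pigs (470-750 g), fasted overnight, anesthetized with pentobarbital 30 mg/kg ip, cannulated (trachea, jugular vein, esophagus), ventilated 10 mL/kg at 60 breaths/min; alcuronium 0.5 mg/kg iv, propranolol 10 mg/kg sc. BK 5 µg/kg iv; peak rise in insufflation pressure (modified Konzett-Rössler).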

The test system of test [4] is Cavia porcellus. In words: Compound tested in vivo for inhibition of Bradykinin induced Bronchoconstriction in anaesthetized guinea pig.(P<0.001);% Inhibition at 3.2 mg/Kg p,o. Format: functional. Summed up:
as §1

Test [5] deals with Cavia porcellus. Nature of the test: Compound tested in vivo for inhibition of Bradykinin induced Bronchoconstriction in anaesthetized guinea pig.(P<0.01); % Inhibition at 1 mg/kg. p.o. In kind it is functional. Conditions: route oral. The method in brief: as §1
The subject of test [6] is Cavia porcellus. Nature of the test: Compound tested in vivo for inhibition of Bradykinin induced Bronchoconstriction in anaesthetized guinea pig.(P<0.05); % Inhibition at 3.2 mg/Kg p,o. In kind it is functional. Conditions: in the assay text read “0.32 mg/Kg” for “3.2 mg/Kg”. The method in brief: as §1
The subject of test [7] is Cavia porcellus. Nature of the test: Compound tested in vivo for inhibition of Bradykinin induced Bronchoconstriction in anaesthetized guinea pig.(P<0.01); % Inhibition at 1 mg/Kg p,o. Format: functional. Summed up: as §1

A word on the IC50: it is the concentration that gives 50% inhibition. Low readings indicate inhibition by little substance, high ones a need for much substance. As usually defined, the Inhibition is the drop in the measured response relative to a control, in per cent. Lower therefore signals little suppression. One may read the inhibition in vivo as the percentage by which the read-out fell short of the control. Low readings indicate a weak effect, high ones a strong effect.

As for `CC(=O)Nc1ccc(/C=C/C(=O)NCC(=O)N(C)c2ccc(Cl)c(COc3cccn4c(Br)c(C)nc34)c2Cl)cc1.Cl`, the IC50 was 0.55 nM on B2 bradykinin receptor [1] and 1.6 nM on B2 bradykinin receptor [2]. Besides, the Inhibition with Cavia porcellus [3] was 20.7%.

`Cc1nc2c(OCc3c(Cl)ccc(N(C)C(=O)CNC(=O)CN(C)C)c3Cl)cccn2c1Br`: the Inhibition with Cavia porcellus [4] worked out at 92.8%. The compound also registered an IC50 at B2 bradykinin receptor [2] of 830 nM. In addition, 1 mg/kg produced 72.4% inhibition in vivo in the test on Cavia porcellus [5].

On to `Cc1nc2c(OCc3c(Cl)ccc(N(C)C(=O)CNC(=O)/C=C/c4ccc(C(=O)N(C)C)cc4)c3Cl)cccn2c1Br.Cl`, for which the Inhibition with Cavia porcellus [6] was determined as 74.8%; with Cavia porcellus [7], 86.7%. Moreover, the IC50 at B2 bradykinin receptor [1] turned out to be 0.66 nM; at B2 bradykinin receptor [2], 1.4 nM.
